pIC50: −log10 of the molar value. Active and inactive are the calls of the source. No cut-off for these calls is given here.
Experiments:
[1] = test system: SF-268; assay: Growth inhibition of human SF-268 cells measured after 48 hrs by sulforhodamine B assay; type: functional
How it was run: (§1)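 JFCR39 panel lines were grown in RPMI 1640 with 5% FBS, penicillin and streptomycin at 37 °C in 5% CO2. After 48 h of drug exposure, total cellular protein was measured by sulforhodamine B staining. GI50 was calculated by a previously described method.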

[2] = test system: MKN-74; assay: Growth inhibition of human MKN74 cells measured after 48 hrs by sulforhodamine B assay; type: functional; how it was run: as §1
[3] = test system: HCT-116; assay: Growth inhibition of human HCT-116 cells measured after 48 hrs by sulforhodamine B assay; type: functional; how it was run: as §1
[4] = test system: B16-F10; assay: Antitumor activity against mouse B16-F10 cells implanted in BDF1 mouse assessed as tumor size relative to control (T/C) at 100 mg/kg, po administered daily measured after 14 days; details: 336 h
[5] = Residual PI3K activity in human A549 cell lysate at 1 uM preincubated with compound for 5 mins followed by [gamma-32p]-ATP addition measured after 20 mins by immunoprecipitation based liquid scintillation spectroscopic analysis relative to control; details: A549, 25 min
[6] = Toxicity in nude mouse xenografted with human PC-3 cells assessed as change in body weight at 400 mg/kg, po administered on day 0 to 13 except for day 3 and 10 measured after 28 days (reference value: 17 %); type: organism-based; details: in vivo, 672 h, time 28 day
[7] = test system: A549; assay: Reversible inhibition of PI3K in human A549 cell lysate at 1 uM preincubated with compound for 5 mins followed by [gamma-32p]-ATP addition measured after 20 mins by immunoprecipitation based liquid scintillation spectroscopic analysis; type: subcellular; details: time 25.0 min
How it was run: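 Anti-p85 immunoprecipitates from A549 lysate treated 5 min with 1 μM compound, then split: one aliquot washed four times in 100 mM NaCl, 20 mM Tris pH 7.5 to remove free inhibitor, the other unwashed; both assayed with [γ-32P]ATP and phosphatidylinositol, PI3P counted by scintillation.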

[8] = test system: MKN-28; assay: Growth inhibition of human MKN-28 cells measured after 48 hrs by sulforhodamine B assay; type: functional; how it was run: as §1
[9] = biological target: Forkhead box protein O1 (Homo sapiens) (UniProt Q12778); assay: Inhibition of FKHR phosphorylation at Thr-24 residue in human A549 cells measured after 3 hrs by immunoblotting analysis; type: cell-based; details: dose <= 2.0 µM
How it was run: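 A549 cells treated over 0 to 2.0 μM; lysed in 10 mM Tris–HCl pH 7.4, 50 mM NaCl, NaF, pyrophosphate, vanadate, EDTA, protease inhibitors, 0.5% NP-40, 0.1% SDS; proteins resolved by SDS-PAGE, blotted to PVDF, probed with phospho-specific antibodies, HRP secondary, ECL detection.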

[10] = test system: A549; assay: Downregulation of cyclin D1 expression in human A549 cells at 0.5 uM measured after 30 mins by Western blotting analysis; type: functional, cell-based
How it was run: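 A549 cells were lysed in Tris-HCl pH 7.4 buffer with NaF, pyrophosphate, Na3VO4, EDTA, aprotinin, PMSF, 0.5% NP-40 and 0.1% SDS. Lysates were run on SDS-PAGE and blotted to PVDF. Blots were probed with rabbit anti-cyclin D1 polyclonal (1:200), then HRP anti-rabbit IgG, and detected by ECL chemiluminescence.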

[11] = test system: DMS-114; assay: Growth inhibition of human DMS-114 cells measured after 48 hrs by sulforhodamine B assay; type: functional; how it was run: as §1
[12] = test system: MKN-45; assay: Growth inhibition of human MKN-45 cells measured after 48 hrs by sulforhodamine B assay; type: functional; how it was run: as §1
[13] = test system: OVCAR-5; assay: Growth inhibition of human OVCAR-5 cells measured after 48 hrs by sulforhodamine B assay; type: functional; how it was run: as §1
[14] = test system: MEF; assay: Inhibition of PI3K in platelet-derived growth factor induced mouse MEF cells assessed as reduction in PIP3 formation at 1 uM preincubated with compound for 15 mins followed by induction by immunoprecipitation based liquid scintillation spectroscopic analysis; type: cell-based
How it was run: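 Murine embryonic fibroblasts labelled 4 h at 37 °C in phosphate-free DMEM with 25 mM HEPES pH 7.4 and [32P]orthophosphate (0.1 mCi/mL); 1 μM compound for 15 min before PDGF (10 ng/mL) stimulation; PIP3 formation measured.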

[15] = test system: KM12; assay: Growth inhibition of human KM12 cells measured after 48 hrs by sulforhodamine B assay; type: functional; how it was run: as §1
[16] = test system: OVCAR-3; assay: Induction of apoptosis in human OVCAR-3 cells assessed as increase in chromatin condensation at 10 uM measured after 48 hrs by Hoechst 33342 staining based fluorescence microscopic analysis; type: functional, cell-based
How it was run: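 OVCAR3 cells grown 24 h in RPMI 1640 with 5% FBS, then 48 h with or without 10 μM compound; fixed in 1% glutaraldehyde in PBS at 4 °C for 24 h, stained with 167 μM Hoechst 33342, apoptotic cells scored by fluorescence microscopy.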

[17] = test system: A549; assay: (§2) Inhibition of PI3K in human A549 cell lysate preincubated with compound for 5 mins followed by [gamma-32p]-ATP addition measured after 20 mins by immunoprecipitation based liquid scintillation spectroscopic analysis; type: subcellular; details: dose 0.01-1 µM, time 25.0 min
How it was run: (§3)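 PI3K immunoprecipitated with anti-p85 polyclonal antibody and protein G–agarose from A549 lysate (2–4 mg/mL protein), washed, suspended in buffer C (100 mM NaCl, 20 mM Tris pH 7.5) with 200 μg/mL phosphatidylinositol; compound preincubated 5 min at 25 °C; reaction started with [γ-32P]ATP (20 μM final) and 20 mM MgCl2, run 20 min at 25 °C; PI3P separated by TLC, counted by scintillation; activity as % of no-compound cpm.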

[18] = as §2; type: subcellular; how it was run: as §3
[19] = test system: OVCAR-8; assay: Growth inhibition of human OVCAR-8 cells measured after 48 hrs by sulforhodamine B assay; type: functional; how it was run: as §1
[20] = test system: PC-3; assay: Growth inhibition of human PC-3 cells measured after 48 hrs by sulforhodamine B assay; type: functional; how it was run: as §1
[21] = test system: OVCAR-4; assay: Growth inhibition of human OVCAR-4 cells measured after 48 hrs by sulforhodamine B assay; type: functional; how it was run: as §1
[22] = test system: SF-539; assay: Growth inhibition of human SF-539 cells measured after 48 hrs by sulforhodamine B assay; type: functional; how it was run: as §1
[23] = […] toxicity in nude mouse xenografted with human A549 cells assessed as change in body weight at 800 mg/kg, po administered on day 0 to 13 except for day 3 and 10 measured after 28 days; type: organism-based; details: in vivo, 672 h, time 28 day
[24] = test system: SF-295; assay: Growth inhibition of human SF-295 cells measured after 48 hrs by sulforhodamine B assay; type: functional; how it was run: as §1
[25] = test system: A549; assay: Antitumor activity against human A549 cells xenografted in nude mouse assessed as inhibition of tumor growth at 400 mg/kg, po administered on day 0 to 13 except for day 3 and 10 measured after 14 days; type: functional, organism-based; details: time 14.0 day
How it was run: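 Female BALB/c-background nude mice were implanted s.c. with 3 × 3 × 3 mm tumor fragments. At 100–300 mm3 tumor volume (day 0), groups of five were randomized and dosed orally at 400 mg/kg on days 0–13, skipping days 3 and 10. Caliper volume was (L×W2)/2, relative to day 0 (RTV). T/C% on day 14 = 100 × mean treated RTV / mean control RTV.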

[26] = test system: SNB-75; assay: Growth inhibition of human SNB-75 cells measured after 48 hrs by sulforhodamine B assay; type: functional; how it was run: as §1

Chain of Forkhead box protein O1 (Homo sapiens) (Q12778 whole entry): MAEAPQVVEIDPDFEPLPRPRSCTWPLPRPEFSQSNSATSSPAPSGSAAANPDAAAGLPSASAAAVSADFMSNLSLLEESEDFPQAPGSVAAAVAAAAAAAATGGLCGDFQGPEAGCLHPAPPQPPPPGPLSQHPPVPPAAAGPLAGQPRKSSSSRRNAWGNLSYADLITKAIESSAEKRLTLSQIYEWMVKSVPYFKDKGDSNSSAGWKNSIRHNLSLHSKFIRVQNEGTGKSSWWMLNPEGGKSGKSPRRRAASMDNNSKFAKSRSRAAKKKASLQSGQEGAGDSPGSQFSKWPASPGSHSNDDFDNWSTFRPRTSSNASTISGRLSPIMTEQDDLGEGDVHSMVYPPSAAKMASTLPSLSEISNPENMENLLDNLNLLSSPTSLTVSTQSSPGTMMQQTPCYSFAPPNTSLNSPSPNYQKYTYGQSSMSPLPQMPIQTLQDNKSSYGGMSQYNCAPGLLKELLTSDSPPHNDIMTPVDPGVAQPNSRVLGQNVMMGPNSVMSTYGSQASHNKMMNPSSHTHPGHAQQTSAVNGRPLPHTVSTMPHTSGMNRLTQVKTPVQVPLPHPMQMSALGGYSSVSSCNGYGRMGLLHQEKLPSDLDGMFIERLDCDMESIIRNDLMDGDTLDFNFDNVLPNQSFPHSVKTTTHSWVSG

FC(F)c1nc2ccccc2n1-c1nc(N2CCOCC2)nc(N2CCOCC2)n1 [ZSTK-474]
GI50 [1]: 0.646 µM | GI50 [2]: 0.617 µM | GI50 [3]: 1.51 µM | T/C at 100 mg/kg [4]: 28.5% | level, % of control at 1 µM [5]: 4.7% | Activity [6]: 17% | inhibition [7]: Active | GI50 [8]: 1.35 µM | inhibition [9]: Dose-Dependent Effect | Activity [10]: Active | GI50 [11]: 0.295 µM | GI50 [12]: 0.288 µM | GI50 [13]: 0.813 µM | inhibition [14]: Active | GI50 [15]: 1.66 µM | Activity [16]: Active | Activity [17]: Dose-Dependent Effect | pIC50 [18]: 7.43 | GI50 [19]: 1.05 µM | GI50 [20]: 0.038 µM | GI50 [21]: 0.182 µM | GI50 [22]: 0.347 µM | Activity [23]: Non-Toxic | GI50 [24]: 0.186 µM | Activity [25]: Active | GI50 [26]: 0.0457 µM
